Each block holds one molecule with its values, some of them ahead of it. Square brackets hold non-standard residues; d marks the D form. Peptide text beside a SMILES is read from it. * marks the point of attachment. Cbz = O=C(OCc1ccccc1)*; βAla = NCCC(=O)O
Key:
[1] = target: recombinant human 6His-tagged-Pin1 (Homo sapiens, UniProt Q13526); assay: Direct-binding assay
How it was run: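 Label-free optical biosensor assay. His6-Pin1 was expressed in E. coli BL21(DE3), purified, and immobilised at 150 µg/mL in 20 mM sodium acetate pH 5.5 overnight at 4 °C. Equilibrated 4 h in PBS, 0.5% DMSO, pH 7.4, then baseline read. Peptides were serially diluted to twelve concentrations from 500 µM final and read over 1 h. KD came from last-baseline-to-maximum signal, mean ± S.D. of three independent experiments.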

HCT116 cells [2] = assay: MTT anti-proliferative assay, HCT116; assay type: cell-based, human; details: 10 μM, 24 h
How it was run: (§1)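 MTT viability. A549, HCT116, MCF7 and AC16 were grown in DMEM; LNCaP in RPMI 1640. Both media had 10% FBS, penicillin/streptomycin, amphotericin-B and 2 mM L-glutamine. Cells seeded at 3×10⁴/well, treated in triplicate at 10 µM for 24 and 48 h. MTT 0.5 mg/mL for 3 h, formazan dissolved in DMSO, absorbance read at 570 nm. Expressed as % of untreated control, mean ± S.D. of three independent experiments.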

AC16 non-tumor cells = assay: MTT anti-proliferative assay, R8 peptides, AC16; assay type: cell-based, human; details: 10 μM, 24 h and 48 h
How it was run: as §1

[3] = tested on: cancer cell lines (A549, HCT116, MCF7, LNCaP); assay: MTT anti-proliferative assay, R8 peptides, cancer cell lines; assay type: cell-based, human; details: 10 μM, after 24 h, effect persisted up to 48 h; all cancer cells tested
How it was run: as §1

HCT116 cells [4] = assay: Cell cycle analysis by flow cytometry; assay type: cell-based, human; details: 10 μM, 48 h
How it was run: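 HCT116 cells plated at 2×10⁵ cells/mL in triplicate and treated at 10 µM for 48 h. Harvested in PBS, spun at 1200 rpm for 5 min, then resuspended in hypotonic buffer (1×PBS, 0.1% sodium citrate, 0.1% NP-40, RNase A, […]). Held 30 min at RT in the dark, then run on flow cytometry with SSC-A/FSC-A gating and PI-A intensity.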

[5] = target: parvulin-14 (Par14), also known as Pin4 (human) (UniProt Q9Y237); assay: Corning Epic label-free optical biosensor
[6] = target: NIMA interacting protein 1 (Pin1) (human) (UniProt Q13526); assay: Corning Epic label-free optical biosensor
[7] = target: recombinant human 6His-tagged-Pin4 (Homo sapiens, UniProt Q9Y237); assay: Direct-binding assay
recombinant human 6His-tagged-Pin4, sequence (Q9Y237 whole entry): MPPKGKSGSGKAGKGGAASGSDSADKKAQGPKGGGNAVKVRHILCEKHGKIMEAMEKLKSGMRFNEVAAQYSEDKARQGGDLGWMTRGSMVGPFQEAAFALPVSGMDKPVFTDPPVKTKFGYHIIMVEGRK

NIMA interacting protein 1 (Pin1) (human), sequence (Q13526 whole entry): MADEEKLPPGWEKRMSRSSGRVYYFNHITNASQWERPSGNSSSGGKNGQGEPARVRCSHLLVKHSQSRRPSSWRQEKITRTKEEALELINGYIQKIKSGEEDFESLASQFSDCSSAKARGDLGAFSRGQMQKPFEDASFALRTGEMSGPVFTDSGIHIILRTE
recombinant human 6His-tagged-Pin1, sequence (Q13526 whole entry): as above
parvulin-14 (Par14), also known as Pin4 (human), sequence (Q9Y237 whole entry): as the sequence (Q9Y237 whole entry) above

binding to Pin1 (in words) [1]: does not reach saturation
Molecule: COC(=O)[C@H](Cc1ccccc1)NC(=O)[C@@H]1CCCN1C(=O)[C@H](CCCCNC(=O)OCc1ccccc1)NC(=O)[C@H](C)NC(=O)CCNC(=O)[C@H](CCCNC(=N)N)NC(=O)[C@H](CCCNC(=N)N)NC(=O)[C@H](CCCNC(=N)N)NC(=O)[C@H](CCCNC(=N)N)NC(=O)[C@H](CCCNC(=N)N)NC(=O)[C@H](CCCNC(=N)N)NC(=O)[C@H](CCCNC(=N)N)NC(=O)[C@@H](N)CCCNC(=N)N [R8–5 i] (H-RRRRRRRR[βAla]AK(Cbz)PF-OMe; N-terminus assumed)
reduction of cell proliferation (HCT116 cells [2]): ~60% | anti-proliferative activity (AC16 non-tumor cells): less than 20% | reduction of cell proliferation [3]: 50–60% | cells within G1 phase (HCT116 cells [4]): 66.4%

Kd [6]: 53.6 µM
Molecule: Methyl N2-(acetyl-L-alanyl)-Nω-((4-methoxy-2,3,6-trimethylphenyl)sulfonyl)-L-arginyl-L-prolyl-L-phenylalaninate (5 c) (peptide)

Kd [6]: 22.4 µM
Molecule: Methyl acetyl-L-alanyl-L-lysyl-L-prolyl-L-phenylalaninate (5 j) (peptide)

Kd [6]: 62.5 µM
B1: Methyl acetyl-L-alanyl-L-glutaminyl-L-prolyl-L-phenylalaninate (5 m) (peptide)
peptide: Ac-AQPF-OMe
SMILES: COC(=O)[C@H](Cc1ccccc1)NC(=O)[C@@H]1CCCN1C(=O)[C@H](CCC(N)=O)NC(=O)[C@H](C)NC(C)=O

Kd [6]: 4.5 µM
B2: Methyl acetyl-L-alanyl-L-seryl-L-prolyl-L-phenylalaninate (5 h) (peptide)
peptide: Ac-ASPF-OMe
SMILES: COC(=O)[C@H](Cc1ccccc1)NC(=O)[C@@H]1CCCN1C(=O)[C@H](CO)NC(=O)[C@H](C)NC(C)=O

Kd [6]: 14.1 µM
B3: Methyl acetyl-L-alanyl-L-methionyl-L-prolyl-L-phenylalaninate (5 l) (peptide)
peptide: Ac-AMPF-OMe
SMILES: COC(=O)[C@H](Cc1ccccc1)NC(=O)[C@@H]1CCCN1C(=O)[C@H](CCSC)NC(=O)[C@H](C)NC(C)=O

Kd [5]: 5.7 µM
B4: Methyl acetyl-L-alanyl-L-histidyl-L-prolyl-L-phenylalaninate (5 k) (peptide)
peptide: Ac-AHPF-OMe
SMILES: COC(=O)[C@H](Cc1ccccc1)NC(=O)[C@@H]1CCCN1C(=O)[C@H](Cc1c[nH]cn1)NC(=O)[C@H](C)NC(C)=O

Kd [6]: 6.09 µM
Molecule: Ac-AGPF-OMe (SMILES COC(=O)[C@H](Cc1ccccc1)NC(=O)[C@@H]1CCCN1C(=O)CNC(=O)[C@H](C)NC(C)=O) [Methyl acetyl-L-alanylglycyl-L-prolyl-L-phenylalaninate (5 a)]

Kd [6]: 30.5 µM
Molecule: Ac-ARPF-OMe [Methyl acetyl-L-alanyl-L-arginyl-L-prolyl-L-phenylalaninate (5 d)]

Kd [6]: 6.11 µM
B5: Methyl acetyl-L-alanyl-L-valyl-L-prolyl-L-phenylalaninate (5 b) (peptide)
peptide: Ac-AVPF-OMe
SMILES: COC(=O)[C@H](Cc1ccccc1)NC(=O)[C@@H]1CCCN1C(=O)[C@@H](NC(=O)[C@H](C)NC(C)=O)C(C)C

Second part, the molecule before the results:

Molecule: COC(=O)[C@H](Cc1ccccc1)NC(=O)[C@@H]1CCCN1C(=O)[C@H](CCCNC(=N)NS(=O)(=O)c1c(C)cc(OC)c(C)c1C)NC(=O)[C@H](C)NC(C)=O [5 c, Methyl N^2‐(acetyl‐L‐alanyl)‐N^ω‐((4‐methoxy‐2,3,6‐trimethylphenyl)sulfonyl)‐L‐arginyl‐L‐prolyl‐L‐phenylalaninate]
binding to Pin1 (in words) [1]: very little or no binding affinity

Molecule: COC(=O)[C@H](Cc1ccccc1)NC(=O)[C@@H]1CCCN1C(=O)[C@H](Cc1c[nH]cn1)NC(=O)[C@H](C)NC(=O)CCNC(=O)[C@H](CCCNC(=N)N)NC(=O)[C@H](CCCNC(=N)N)NC(=O)[C@H](CCCNC(=N)N)NC(=O)[C@H](CCCNC(=N)N)NC(=O)[C@H](CCCNC(=N)N)NC(=O)[C@H](CCCNC(=N)N)NC(=O)[C@H](CCCNC(=N)N)NC(=O)[C@@H](N)CCCNC(=N)N [R8–5 k] (H-RRRRRRRR[βAla]AHPF-OMe; N-terminus assumed)
reduction of cell proliferation (HCT116 cells [2]): ~60% | anti-proliferative activity (AC16 non-tumor cells): less than 20% | reduction of cell proliferation [3]: 50–60% | cells within G1 phase (HCT116 cells [4]): 61.2%

Molecule: Methyl N2-(acetyl-L-alanyl)-N6-((benzyloxy)carbonyl)-L-lysyl-L-prolyl-L-phenylalaninate (5 i) (peptide)
Kd [5]: 28.2 µM | Kd [6]: 70.2 µM

Molecule: Methyl N‐(acetyl‐L‐alanyl)‐O‐benzyl‐L‐seryl‐L‐prolyl‐L‐phenylalaninate [5 g]
binding to Pin1 (in words) [1]: very little or no binding affinity

Molecule: Methyl acetyl‐L‐alanyl‐L‐lysyl‐D‐prolyl‐L‐phenylalaninate [5 p]
binding to Pin1 (in words) [1]: abrogates the interaction

Molecule: tert‐Butyl (S)‐4‐((S)‐2‐acetamidopropanamido)‐5‐((S)‐2‐(((R)‐1‐methoxy‐1‐oxo‐3‐phenylpropan‐2‐yl)carbamoyl)pyrrolidin‐1‐yl)‐5‐oxopentanoate [5 e]
binding to Pin1 (in words) [1]: very little or no binding affinity | binding to Pin4 (in words) [7]: micromolar range

Molecule: Ac-[dA]EPF-OMe
Kd [5]: 18.6 µM

From publication PMC9321596 (Chemmedchem, 2022)
